Screening results (PubChem)
An excerpt weighted towards active compounds, which were near 1.2% of everything screened.
EBNA-1 inhibitor = blocks EBNA-1 binding to DNA; EBNA-1 DNA binding, fluorescence polarization; inhibition, % at 14.8 µM; 0.34% of 300,000 active; in the data active = inhibition above about 28%
ZTA DNA inh = counter-screen for EBNA-1 inhibitors: inhibitors of Epstein-Barr virus ZTA; P03206; ZTA-DNA binding, fluorescence polarization; inhibition, % at 11 µM; 0.15% of 320,000 active; AID 2234; in the data active = inhibition above about 33%
Target sequence (P03206 whole entry, looked up): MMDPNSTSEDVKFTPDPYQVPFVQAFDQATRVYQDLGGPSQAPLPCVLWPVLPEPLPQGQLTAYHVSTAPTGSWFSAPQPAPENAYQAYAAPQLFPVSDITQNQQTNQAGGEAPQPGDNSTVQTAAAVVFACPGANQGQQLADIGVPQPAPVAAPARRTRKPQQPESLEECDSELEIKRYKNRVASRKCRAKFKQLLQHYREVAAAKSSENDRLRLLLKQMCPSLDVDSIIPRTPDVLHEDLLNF
core dimer inh = HCV core protein dimerization inhibition; TR-FRET GST/Flag-core106 dimerization, 1536-well; inhibition, % at 5 µM; 0.33% of 300,000 active;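 active = inhibition above the mean of all tested compounds plus 3 SD, set per screening campaign, cut at about 45% in these data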
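Assay system: GST-tagged and Flag-tagged HCV core protein residues 1-106 / Times: compound-protein-antibody incubation 4 h at 22.5 °C / Signal: time-resolved FRET, ex 340 nm, em 617 and 671 nm / Evaluation: % inhibition based on acceptor/donor emission ratio / Benchmarks: wells lacking GST-core106 and wells with excess unlabelled core106 / Repeats: singlicate, one well per compound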
NS3 helicase inh = inhibitors of Hepatitis C virus NS3 helicase; NS3 helicase DNA unwinding, Cy5 molecular beacon fluorescence; inhibition, % at 10.9 µM; 0.56% of 290,000 active; AID 1800;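 active = inhibition above the mean of all tested compounds plus 3 SD, set per campaign, cut at about 35% in these data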;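 also: 0% = DMSO wells and 100% = thioflavine S control wells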
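System: HCV NS3 helicase fragment; control set: DMSO and thioflavine S; technique: Cy5 fluorescence at 0 and 60 min, beacon hairpin quenching; reagent: beacon DNA duplex substrate plus ATP; replicates: singlicate; schedule: 1 h reaction at 25 °C, ATP-initiated; medium: MOPS buffer pH 6.5 with MgCl2, DTT, Tween20, BSA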
NS3 helicase cf = HCV NS3 helicase inhibition, confirmation assay; 31% of 1,600 active; NS3 helicase DNA unwinding, Cy5 molecular beacon fluorescence; shares compounds with NS3 helicase inh; inhibition, % at 10.9 µM;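 active = inhibition above the mean of all tested compounds plus 3 SD, cutoff set per campaign, cut at about 36% in these data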
DNA FID counter = intercalator displacement, NS3 helicase counter-screen; shares compounds with NS3 helicase inh; AID 1945; DNA fluorescent intercalator displacement, fluorescence; 4% of 1,600 active; inhibition, % at 7.9 µM; in the data active = inhibition above about 37%;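 also: 0% = vehicle and 100% = reference compound; higher means more displacement of ethidium bromide from the DNA hairpin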
DNA FID DR = counter-screen for HCV NS3 helicase inhibitors: DNA intercalator displacement dose response | shares compounds with NS3 helicase inh | IC50, µM | fluorescent intercalator displacement from DNA, fluorescence | 120 tested, under 10 active; call rule not given here
* hit, by the source's call; i = inactive; · = not tested or not shown; ! = not active in a repeat.

SMILES	EBNA-1 inhibitor	ZTA DNA inh	core dimer inh	NS3 helicase inh	NS3 helicase cf	DNA FID counter	others
CCOC(=O)c1c(C=O)c2ccccc2n1Cc1ccccc1F	2	2	-4	-2	·	·
C[N+]1(CC(COCc2ccccc2)OC(=O)Cc2ccccc2)CCOCC1 (stereo unspecified)	11	14	-5	-5	·	·
O=C(N/N=C/c1c(O)n(CCc2ccc(F)cc2)c(=O)[nH]c1=O)c1ccncc1	-1	22	-8	38*	-6	-13
COc1ccc(/C=C2/C(=O)N(Cc3ccco3)C(=O)N(C(C)C)C2=O)cc1	0	7	0	20	·	·
CN(C)[C@@H]1C(=O)C(C(N)=O)=C(O)[C@@]2(O)C(=O)C3=C(O)c4c(O)ccc(Cl)c4[C@@](C)(O)[C@H]3C[C@@H]12	-8	-14	0	48*	7	20
CCn1c(O)c(C=Nc2ccc(N3CCOCC3)c(Br)c2)c(=O)n(CC)c1=S	-10	-1	0	0	·	·
C#CCOC(=O)C1=CCCN(C)C1	3	-4	14	·	·	·
CC(OC(=O)c1cn(C)c2ccccc12)C(=O)N1CCCC1 (stereo unspecified)	·	-36	·	·	·	·
CCCc1cc(=O)oc2cc(OCC(=O)N3CCN(Cc4ccc5c(c4)OCO5)CC3)ccc12	5	-11	7	-10	·	·
O=C1OCc2cc(N=Nc3c(O)[nH]c(=O)[nH]c3=O)ccc21	2	8	1	1	·	·
CN(C)[C@@H]1C(=O)C(C(N)=O)=C(O)[C@@]2(O)C(=O)C3=C(O)c4c(O)cccc4[C@@](C)(O)[C@H]3[C@H](O)[C@@H]12	30*!	8	35	36*	97*	18
O=C(c1ccc(F)c([N+](=O)[O-])c1)N1CC2CC(C1)c1cccc(=O)n1C2 (stereo unspecified)	-7	-4	-5	18	·	·
CC(C)N1C(=O)/C(=C/C=C/c2ccco2)C(=O)N(Cc2ccco2)C1=O	5	8	63*	22	·	·
O=c1nc(/C=C/c2ccc(Cl)cc2Cl)cc(C(F)(F)F)[nH]1	·	·	·	46*	70*	-16
COC(=O)C1=C(c2ccc(OC)c(OC)c2)C[C@@H]2CC[C@H]1N2C(=O)NCC1CC1	·	5	·	·	·	·
CC[n+]1c(/C=C/N(C)c2ccccc2)sc2ccc(Cl)cc21	-4	7	-1	-3	·	·
CCN(CC)c1ccc(N=Cc2c(O)n(-c3ccccc3C)c(=O)[nH]c2=O)cc1	-7	32	10	34	·	·
CC(=Nc1ccc(F)cc1)c1c(O)n(C)c(=O)[nH]c1=O	-4	-3	6	2	·	·
O=C(c1ccccc1)c1cn(CC(=O)N2CCOCC2)c2ccccc12	9	16	-4	57*	-7	3
CN1C(=O)/C(=C/c2cccn2-c2ccc3ccccc3c2)C(=O)NC1=S	2	9	65*	18	·	·
O=C(O)c1cccc2c1NC(C(=O)O)C1CC(Sc3ccccc3[N+](=O)[O-])C(Cl)C21 (stereo unspecified)	35*	110*	-6	35	·	·
C=C(CO)CC1CC(O)[C@]2(C)OC3CC4OC5C[C@]6(C)O[C@]7(C)CCC8OC9C[C@]%10(C)OC%11C(C)=CC(=O)OC%11CC%10OC9C[C@@H](C)C8OC7CC6O[C@]5(C)C/C=C\C4OC3CC2O1 (stereo partly specified)	4	6	-3	-4	·	·
CCN1C(=O)C(=C/C=C/c2ccco2)C(=O)N(CC)C1=S	7	5	46	39*	75*	6
Cc1ccccc1NS(=O)(=O)c1ccc(OCC(=O)N2CCN(C)CC2)cc1	8	-1	-5	-1	·	·
O=C1NC(=S)N(c2ccccc2)C(=O)/C1=C/c1ccco1	5	21	4	41*	69*	0
SMILES	EBNA-1 inhibitor	ZTA DNA inh	core dimer inh	NS3 helicase inh	NS3 helicase cf	DNA FID counter	others
C=CCn1c(O)c(C(C)=Nc2ccc(N(C)C)cc2)c(=O)[nH]c1=O	58*	150*	-3	25	·	·
CCCc1cc(=O)oc2cc(OCC(=O)N3CCC(C(=O)O)(c4ccccc4)CC3)ccc12	0	3	2	49*	-24	-26
Cc1ccccc1-n1c(O)c(C=Nc2ccc3c(c2)OCO3)c(=O)[nH]c1=O	2	-5	-3	37*	-14	1
O=C1NC(=S)N(Cc2ccco2)C(=O)/C1=C\c1cccs1	·	·	·	52*	77*	21
ClC(Cl)=C(c1ccc(Cl)cc1)c1ccc(Cl)cc1	2	-7	-2	·	·	·
CCn1c(O)c(C=Nc2ccc(N3CCOCC3)cc2)c(=O)n(CC)c1=S	7	-3	-5	40*	-7	-22
C=CCOc1ccc(CC2C(=O)N(C)C(=O)N(C)C2=O)cc1	-5	10	85*	9	·	·
CC[n+]1c(/C=C/C=C/c2ccc(N(C)C)cc2)sc2ccccc21	105*	164*	-29	48*	107*	36
CC1CCC(NC(=O)CNC(=S)N2CC3CC(C2)c2cccc(=O)n2C3)CC1 (stereo unspecified)	0	3	-3	6	·	·
COc1cccc(N2C(=O)/C(=C/c3ccc(C)o3)C(=O)NC2=S)c1	-6	-8	9	36*	59*	-14
Cc1ccsc1C(=O)C1CCCN(Cc2ccc(-n3cccn3)cc2)C1 (stereo unspecified)	-9	-1	0	-6	·	·
COC(=O)C1=C(c2ccc(F)cc2OCc2ccccc2)C[C@@H]2CC[C@H]1N2C(=O)N1CCCC1	·	5	·	·	·	·
c1ccc([C@@H]2CO2)cc1	1	2	14	·	·	·
Cc1cc(/C=C2/C(=O)NC(=O)N(Cc3ccco3)C2=O)c(C)n1-c1ccccc1	0	2	35	50*	7	-29
COc1ccc(N2C(=O)NC(=O)/C(=C/c3ccc([N+](=O)[O-])s3)C2=O)cc1	6	25	1	39*	50*	0	DNA FID DR=i
CN(C)c1ccc(/C=C/C=C/c2sc3ccccc3[n+]2C)cc1	32*	45*	-15	30	·	·
C=CCN1C(=O)NC(=O)/C(=C\c2ccc(-c3ccccc3[N+](=O)[O-])o2)C1=O	4	2	2	8	·	·
NC(Cc1cc(O)c(O)cc1O)C(=O)O (stereo unspecified)	90*	49*	30	·	·	·
CC(C)n1c(=O)c(C=Nc2ccc(F)cc2)c(O)n(Cc2ccco2)c1=O	-5	-5	23	48*	-5	5
